One may read the mortality as the percentage killed.

Among the data in ChEMBL document CHEMBL3044760, “Synthesis and insecticidal activity of heptafluoroisopropyl-containing benzoylphenylurea structures” (2010) are mortality and Activity values, retold here.

Active and inactive are the calls of the source. The rule behind the calls is not given here.

The subject of test [1] is Mythimna separata. The test can be described thus: Insecticidal activity against Mythimna separata (Oriental armyworm) second-instar larvae reared on compound pre-treated corn disks assessed as larval mortality at 15.625 mg/L measured 7 days post compound treatment by leaf-dip method. Format: functional. In a few lines:
(§1)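 Leaf-dip: corn disks dipped 5 s in test solution, air-dried on filter paper, set on agar in 7 cm Petri dishes, with water-dipped disks as controls. Ten second-instar larvae per disk; dishes sealed with ventilated lids and stored inverted. Mortality scored at 7 days and corrected by Abbott's formula when needed. Diflubenzuron run under the same conditions.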

Test [2] has as its system Mythimna separata. In words: Insecticidal activity against Mythimna separata (Oriental armyworm) second-instar larvae reared on compound pre-treated corn disks assessed as larval mortality at 31.25 mg/L measured 7 days post compound treatment by leaf-dip method. Format: functional. In a few lines: as §1
Test [3] concerns Mythimna separata. In words: Insecticidal activity against Mythimna separata (Oriental armyworm) second-instar larvae reared on compound pre-treated corn disks assessed as larval mortality at 0.125 mg/L measured 7 days post compound treatment by leaf-dip method. Format: functional. In a few lines:
as §1

Test [4] deals with Mythimna separata. In words: Insecticidal activity against Mythimna separata (Oriental armyworm) second-instar larvae reared on compound pre-treated corn disks assessed as larval mortality at 0.25 mg/L measured 7 days post compound treatment by leaf-dip method. Format: functional. In a few lines:
as §1

In test [5] the test system is Plutella xylostella. In words: Insecticidal activity against Plutella xylostella (diamondback moth) […] using 5% compound EC formulation at 37.5 g of ai/ha measured after 7 days field trial. It counts as functional.
Test [6] has as its system Bemisia tabaci. The test can be described thus: Insecticidal activity against Bemisia tabaci (sweet potato whitefly) nymphs assessed as effect on larval pupation. Format: functional, organism-based.
Test [7] deals with Spodoptera littoralis. In words: Insecticidal activity against Spodoptera littoralis worm third-instar larvae grown on compound pre-treated caster bean leaves assessed as larval weight gain at 0.5 mg of ai/L measured 8 days post compound treatment relative to untreated control. Format: functional.
For test [8], the system named is Spodoptera littoralis. The test can be described thus: Insecticidal activity against Spodoptera littoralis worm third-instar larvae grown on compound pre-treated caster bean leaves assessed as larval weight gain at 0.25 mg of ai/L measured 8 days post compound treatment relative to untreated control. Format: functional.
In test [9] the test system is Spodoptera littoralis. In words: Insecticidal activity against Spodoptera littoralis worm third-instar larvae grown on compound pre-treated caster bean leaves assessed as larval mortality at 0.5 mg of ai/L measured 8 days post compound treatment. It counts as functional. In a few lines: (§2)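 Castor bean leaves treated at 0.25 or 0.5 mg ai/L formulation and fed to S. littoralis third instars (11 ± 1 mg) for 4 days, then moved to untreated leaves for 4 more days. Larval mortality scored at day 4 and day 8.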

The subject of test [10] is Spodoptera littoralis. In words: Insecticidal activity against Spodoptera littoralis worm third-instar larvae grown on compound pre-treated caster bean leaves assessed as larval mortality at 0.25 mg of ai/L measured 8 days post compound treatment. Format: functional. In a few lines:
as §2

The subject of test [11] is Pieris rapae. The test can be described thus: Insecticidal activity against imported cabbage worm measured 7 days after application of compound at 2000 diluent 5% EC. Format: functional, organism-based.
Test [12] relates to Cnaphalocrocis medinalis. The test can be described thus: Insecticidal activity against rice leaf roller third-instar larvae using 5% compound EC formulation at 25 g of ai/ha measured after 10 days field plot trial. It counts as functional, organism-based.
The subject of test [13] is Spodoptera littoralis. In words: Insecticidal activity against Spodoptera littoralis worm third-instar larvae grown on compound pre-treated caster bean leaves assessed as larval mortality at 0.5 mg of ai/L measured 4 days post compound treatment. Format: functional. In a few lines:
as §2

Test [14] has as its system Spodoptera littoralis. In words: Insecticidal activity against Spodoptera littoralis worm third-instar larvae grown on compound pre-treated caster bean leaves assessed as larval mortality at 0.25 mg of ai/L measured 4 days post compound treatment. Format: functional. In a few lines:
as §2

Test [15] deals with Mythimna separata. The test can be described thus: Insecticidal activity against Mythimna separata (Oriental armyworm) second-instar larvae reared on compound pre-treated corn disks assessed as larval mortality at 62.5 mg/L measured 7 days post compound treatment by leaf-dip method. It counts as functional. In a few lines: as §1
Test [16] concerns Mythimna separata. In words: Insecticidal activity against Mythimna separata (Oriental armyworm) second-instar larvae reared on compound pre-treated corn disks assessed as larval mortality at 10 mg/L measured 7 days post compound treatment by leaf-dip method. It counts as functional. In a few lines:
as §1

In test [17] the test system is Mythimna separata. The test can be described thus: Insecticidal activity against Mythimna separata (Oriental armyworm) second-instar larvae reared on compound pre-treated corn disks assessed as larval mortality at 50 mg/L measured 7 days post compound treatment by leaf-dip method. It counts as functional. In a few lines:
as §1

For test [18], the system named is Bemisia tabaci. In words: Insecticidal activity against Bemisia tabaci (sweet potato whitefly) nymphs assessed as suppression of larval pupation at 0.3 mg of ai/ha. It counts as functional, organism-based.
Test [19] relates to Spodoptera littoralis. In words: Insecticidal activity against Spodoptera littoralis worm third-instar larvae grown on compound pre-treated caster bean leaves assessed as larval weight gain at 0.5 mg of ai/L as Rimon EC formulation measured 8 days post compound treatment relative to untreated control. Format: functional.
For test [20], the system named is Spodoptera littoralis. In words: Insecticidal activity against Spodoptera littoralis worm third-instar larvae grown on compound pre-treated caster bean leaves assessed as larval mortality at 0.5 mg of ai/L as Rimon EC formulation measured 8 days post compound treatment. Format: functional. In a few lines:
as §2

Test [21] relates to Spodoptera littoralis. In words: Insecticidal activity against Spodoptera littoralis worm third-instar larvae grown on compound pre-treated caster bean leaves assessed as larval mortality at 0.5 mg of ai/L as Rimon EC formulation measured 4 days post compound treatment. It counts as functional. In a few lines: as §2
The test system of test [22] is Mythimna separata. The test can be described thus: Insecticidal activity against Mythimna separata (Oriental armyworm) second-instar larvae reared on compound pre-treated corn disks assessed as larval mortality at 12.5 mg/L measured 7 days post compound treatment by leaf-dip method. It counts as functional. In a few lines: as §1
For test [23], the system named is Mythimna separata. The test can be described thus: Insecticidal activity against Mythimna separata (Oriental armyworm) second-instar larvae reared on compound pre-treated corn disks assessed as larval mortality at 5 mg/L measured 7 days post compound treatment by leaf-dip method. Format: functional. In a few lines:
as §1

With `O=C(NC(=O)c1c(F)cccc1F)Nc1ccc(C(F)(C(F)(F)F)C(F)(F)F)c(Br)c1`, the mortality at 15.625 µg/mL in test [1] was 46.6%. Moreover, the mortality at 31.25 µg/mL in test [2] stood at 100%.
With `O=C(NC(=O)c1c(F)cccc1F)Nc1ccc(Br)cc1C(F)(C(F)(F)F)C(F)(F)F`, in test [1], the mortality at 15.625 µg/mL came to 56.6%. The mortality at 31.25 µg/mL in test [2] turned out to be 100%.
Take `Cc1cc(C(F)(C(F)(F)F)C(F)(F)F)cc(C)c1NC(=O)NC(=O)c1c(F)cccc1F`: the mortality at 0.125 µg/mL in [3] was determined as 50%. In test [4], the mortality at 0.25 µg/mL was 80%. In addition, the Activity in test [5] was >92%; in test [7], 31%; in [8] it was 45%. Moreover, the result in test [6] was inactive. In addition, the mortality in [9] was 78%; in test [10], 36%; in [13], 18%; in test [14], 8%. The result in [11] and in test [12] was Active.
Turning to `COc1ccc(NC(=O)NC(=O)c2c(F)cccc2F)c(C(F)(C(F)(F)F)C(F)(F)F)c1`, the mortality at 62.5 µg/mL in [15] stood at 100%. Besides, the mortality at 31.25 µg/mL in test [2] was 86.6%.
`Cc1cc(C(F)(C(F)(F)F)C(F)(F)F)ccc1NC(=O)NC(=O)c1c(F)cccc1F`: in test [1], the mortality at 15.625 µg/mL came out at 56.6%. For the same compound, in test [2], the mortality at 31.25 µg/mL worked out at 100%.
For the compound `O=C(NC(=O)c1c(F)cccc1F)Nc1c(F)cc(C(F)(C(F)(F)F)C(F)(F)F)cc1F`, the mortality at 0.125 µg/mL in test [3] turned out to be 62.7%. In addition, the mortality at 0.25 µg/mL in test [4] was 100%.
Take `O=C(NC(=O)c1c(F)cccc1F)Nc1ccc(C(F)(C(F)(F)F)C(F)(F)F)c(Cl)c1`: the mortality at 15.625 µg/mL in [1] came out at 86.6%. In addition, the mortality at 31.25 µg/mL in test [2] came to 100%.
Regarding `Cc1cc(C(F)(C(F)(F)F)C(F)(F)F)cc(C)c1NC(=O)NC(=O)c1ccccc1Cl`, the mortality at 10 µg/mL in test [16] was 69.1%. For the same compound, in [17], the mortality at 50 µg/mL came to 100%.
On to `O=C(NC(=O)c1c(F)cccc1F)Nc1ccc(C(F)(C(F)(F)F)C(F)(F)F)cc1Cl`, for which the mortality at 15.625 µg/mL in [1] came to 20%. Further, in [2], the mortality at 31.25 µg/mL worked out at 100%.
Take `O=C(NC(=O)c1c(F)cccc1F)Nc1ccc(OC(F)(F)C(F)OC(F)(F)F)c(Cl)c1` (stereo unspecified) [NOVALURON]: the outcome in [18] was Active. In addition, the Activity in test [19] amounted to 44%. Further, the mortality in [20] was found to be 78%; in test [21], 6%.
As for `O=C(NC(=O)c1c(F)cccc1F)Nc1ccc(C(F)(C(F)(F)F)C(F)(F)F)cc1F`, the mortality at 0.125 µg/mL in [3] worked out at 63.3%. In addition, the mortality at 0.25 µg/mL in [4] was determined as 100%.
`O=C(NC(=O)c1c(F)cccc1F)Nc1ccc(Cl)cc1` [DIFLUBENZURON]: the mortality at 0.125 µg/mL in [3] came out at 69.5%. The mortality at 0.25 µg/mL in test [4] worked out at 100%.
With `O=C(NC(=O)c1c(F)cccc1F)Nc1ccc(C(F)(C(F)(F)F)C(F)(F)F)cc1`, in [1], the mortality at 15.625 µg/mL is 43.3%. Moreover, the mortality at 31.25 µg/mL in test [2] worked out at 100%.
As to `Cc1ccc(NC(=O)NC(=O)c2c(F)cccc2F)c(C(F)(C(F)(F)F)C(F)(F)F)c1`, in test [15], the mortality at 62.5 µg/mL was 100%. For the same compound, the mortality at 31.25 µg/mL in test [2] turned out to be 93.3%.
On to `O=C(NC(=O)c1ccccc1)Nc1ccc(C(F)(C(F)(F)F)C(F)(F)F)cc1`, for which, in test [16], the mortality at 10 µg/mL turned out to be 68.1%. In addition, the mortality at 12.5 µg/mL in test [22] came out at 100%. The outcome in test [6] was inactive. Moreover, the Activity in test [7] came to 94%; in test [8] it was 69%. The mortality in test [9] was found to be 22%; in test [10] it was 14%; in test [13] it was 18%; in [14] it was 8%.
As to `O=C(NC(=O)c1ccccc1Cl)Nc1ccc(C(F)(C(F)(F)F)C(F)(F)F)cc1`, the mortality at 10 µg/mL in test [16] was 100%. Further, the mortality at 5 µg/mL in test [23] turned out to be 66.9%.
